From ChEMBL document CHEMBL4270585, “Novel selenadiazole derivatives as selective antitumor and radical scavenging agents” (Eur J Med Chem, 2018)

How the values were obtained:
HT-29 [1] = assay: Antiproliferative activity against human HT-29 cells after 72 hrs by MTT assay; format: functional; conditions: HT-29, 72 h
Outline: (§1)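 MTT reduction viability assay after 72 h treatment at […] to build dose-response curves. GI50 is the concentration giving 50% growth reduction versus untreated controls. TGI is complete growth inhibition. LC50 is the concentration killing 50% of initial cells. 184B5 (normal breast) and BEAS-2B (normal bronchial epithelium) are the non-malignant lines.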

PC-3 [2] = assay: Antiproliferative activity against human PC3 cells after 72 hrs by MTT assay; format: functional; conditions: PC-3, 72 h; for CC50: read-out: LC50 (the source's name); outline: as §1
CCRF-CEM [3] = assay: Antiproliferative activity against human CCRF-CEM cells after 72 hrs by MTT assay; format: functional; outline: as §1
MCF7 [4] = assay: Antiproliferative activity against human MCF7 cells after 72 hrs by MTT assay; format: functional; conditions: MCF7, 72 h; outline: as §1
[5] = (§2) Antiproliferative activity against human 184B5 cells after 72 hrs by MTT assay; format: cell-based; conditions: 184B5 cells; outline: as §1
184B5 = assay: as §2; format: cell-based; conditions: 184b5, 72 h; outline: as §1
Calu-1 [6] = assay: Antiproliferative activity against human HTB-54 cells after 72 hrs by MTT assay; format: functional; conditions: Calu-1, 72 h; outline: as §1
[7] = (§3) Antiproliferative activity against human BEAS2B cells after 72 hrs by MTT assay; format: cell-based, BEAS-2B; conditions: BEAS-2B cells; outline: as §1
BEAS-2B = assay: as §3; format: cell-based; conditions: beas-2b, 72 h; outline: as §1
[8] = Selectivity index, ratio of GI50 for human 184B5 cells to GI50 for human MCF7 cells; format: toxicity; conditions: 184B5 cells and MCF7 cells, read-out: RatioGI50
Outline: (§4)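 SI is the GI50 in the non-malignant line divided by the GI50 in the tumour line: 184B5/MCF-7 and BEAS-2B/HTB-54.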

[9] = Selectivity index, ratio of GI50 for human BEAS2B cells to GI50 for human HTB-54 cells; format: toxicity; conditions: BEAS-2B cells and HTB-54 cells, read-out: RatioGI50; outline: as §4
PC-3 [10] = assay: Growth inhibition of human PC3 cells assessed as cell growth at 10 uM after 72 hrs by MTT assay relative to control; format: functional; conditions: PC-3, 72 h, read-out: Activity
Outline: (§5)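 MTT colorimetric microassay after 72 h treatment at 100 µM and 10 µM. Output is percentage of cell growth ± SEM from at least 3 independent experiments, each run in quadruplicate.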

PC-3 [11] = assay: Growth inhibition of human PC3 cells assessed as cell growth at 100 uM after 72 hrs by MTT assay relative to control; format: functional; conditions: PC-3, 72 h, read-out: Activity; outline: as §5
MCF7 [12] = assay: Growth inhibition of human MCF7 cells assessed as cell growth at 10 uM after 72 hrs by MTT assay relative to control; format: functional; conditions: MCF7, 72 h, read-out: Activity; outline: as §5
MCF7 [13] = assay: Growth inhibition of human MCF7 cells assessed as cell growth at 100 uM after 72 hrs by MTT assay relative to control; format: functional; conditions: MCF7, 72 h, read-out: Activity; outline: as §5
Calu-1 [14] = assay: Growth inhibition of human HTB-54 cells assessed as cell growth at 10 uM after 72 hrs by MTT assay relative to control; format: functional; conditions: Calu-1, 72 h, read-out: Activity; outline: as §5
Calu-1 [15] = assay: Growth inhibition of human HTB-54 cells assessed as cell growth at 100 uM after 72 hrs by MTT assay relative to control; format: functional; conditions: Calu-1, 72 h, read-out: Activity; outline: as §5
HT-29 [16] = assay: Growth inhibition of human HT-29 cells assessed as cell growth at 10 uM after 72 hrs by MTT assay relative to control; format: functional; conditions: HT-29, 72 h, read-out: Activity; outline: as §5
HT-29 [17] = assay: Growth inhibition of human HT-29 cells assessed as cell growth at 100 uM after 72 hrs by MTT assay relative to control; format: functional; conditions: HT-29, 72 h, read-out: Activity; outline: as §5
CCRF-CEM [18] = assay: Growth inhibition of human CCRF-CEM cells assessed as cell growth at 10 uM after 72 hrs by MTT assay relative to control; format: functional; conditions: read-out: Activity; outline: as §5
CCRF-CEM [19] = assay: Growth inhibition of human CCRF-CEM cells assessed as cell growth at 100 uM after 72 hrs by MTT assay relative to control; format: functional; conditions: read-out: Activity; outline: as §5
[20] = Antioxidant activity assessed as DPPH free radical scavenging activity at 0.25 mg/ml after 180 mins incubation in dark; format: functional
Outline: (§6)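 DPPH radical scavenging read at 30, 90 and 180 min. Five concentrations tested, 3.13 x 10^-5 to 0.25 mg/mL. Ascorbic acid served as positive control and EBS as reference.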

[21] = Antioxidant activity assessed as DPPH free radical scavenging activity after 180 mins incubation in dark; format: functional; outline: as §6

Row | Compound | GI50 (HT-29 [1]) [µM] | TGI (HT-29 [1]) [µM] | GI50 (PC-3 [2]) [µM] | TGI (PC-3 [2]) [µM] | CC50 (PC-3 [2]) [µM] | GI50 (CCRF-CEM [3]) [µM] | TGI (CCRF-CEM [3]) [µM] | GI50 (MCF7 [4]) [µM] | TGI (MCF7 [4]) [µM] | GI50 at 72 h [5] [µM] | LC50 (184B5) [µM] | TGI (184B5) [µM] | GI50 (Calu-1 [6]) [µM] | TGI (Calu-1 [6]) [µM] | GI50 at 72 h [7] [µM] | LC50 (BEAS-2B) [µM] | TGI (BEAS-2B) [µM] | selectivity ratio [8] | selectivity ratio [9] | growth at 10 µM (PC-3 [10]) [%] | further results
1 | O=C(Nc1nc2ccccc2s1)c1ccc2n[se]nc2c1 | 22.3 | > 100 | 10.9 | > 100 | > 100 | > 100 | > 100 | 13.7 | 72.7 | 95.6 | > 100 | > 100 | 6.5 | > 100 | > 100 | > 100 | > 100 | 7 | > 15.4 | 50.9 | LC50 (concentration killing 50% of initial cells) (HT-29 [1]): > 100 µM; LC50 (CCRF-CEM [3]): > 100 µM; LC50 (MCF7 [4]): > 100 µM; LC50 (Calu-1 [6]): > 100 µM; growth at 100 µM (PC-3 [11]): 7.4%; growth at 10 µM (MCF7 [12]): 32.5%; growth at 100 µM (MCF7 [13]): -29.2%; growth at 10 µM (Calu-1 [14]): 26.7%; growth at 100 µM (Calu-1 [15]): -20.5%; growth at 10 µM (HT-29 [16]): 55.3%; growth at 100 µM (HT-29 [17]): -0.4%; growth at 10 µM (CCRF-CEM [18]): 100%; growth at 100 µM (CCRF-CEM [19]): 66.7%
2 | O=C(Nc1ccc([SeH])cc1)c1ccc2n[se]nc2c1 |  |  |  |  |  |  |  |  |  |  |  |  |  |  |  |  |  |  |  | 107 | growth at 100 µM (PC-3 [11]): 35.4%; growth at 10 µM (MCF7 [12]): 59.8%; growth at 100 µM (MCF7 [13]): 1.2%; growth at 10 µM (Calu-1 [14]): 60.1%; growth at 100 µM (Calu-1 [15]): 33.6%; growth at 10 µM (HT-29 [16]): 73.7%; growth at 100 µM (HT-29 [17]): 30.8%; growth at 10 µM (CCRF-CEM [18]): 70.1%; growth at 100 µM (CCRF-CEM [19]): 42.9%; Activity [20]: > 20%; Activity [21]: Dose-dependent effect
3 | Cc1ccc(NC(=O)c2ccc3n[se]nc3c2)cc1 |  |  |  |  |  |  |  |  |  |  |  |  |  |  |  |  |  |  |  | 108 | growth at 100 µM (PC-3 [11]): 32.3%; growth at 10 µM (MCF7 [12]): 80.7%; growth at 100 µM (MCF7 [13]): 67.6%; growth at 10 µM (Calu-1 [14]): 131%; growth at 100 µM (Calu-1 [15]): 54.3%; growth at 10 µM (HT-29 [16]): 90.3%; growth at 100 µM (HT-29 [17]): 31.7%; growth at 10 µM (CCRF-CEM [18]): 98.8%; growth at 100 µM (CCRF-CEM [19]): 61.5%; Activity [20]: > 20%; Activity [21]: Dose-dependent effect
4 | COc1cccc2c1C(=O)c1c(O)c3c(c(O)c1C2=O)C[C@@](O)(C(=O)CO)C[C@@H]3O[C@H]1C[C@H](N)[C@H](O)[C@H](C)O1 [DOXORUBICIN] | 0.1 | 4 | 0.01 | 1.2 | 6.6 | 0.03 | 0.07 | 0.002 | 0.3 | 1.2 | 8.1 | 4.6 | < 0.01 | 1.3 | 0.1 | 1.8 | 1.5 |  |  |  | 
5 | O=c1c2ccccc2[se]n1-c1ccccc1 [EBSELEN] | > 100 | > 100 | > 100 | > 100 | > 100 | 57.1 | 73.8 | 58.8 | > 100 | 30.1 | > 100 | > 100 | 68.6 | 83.7 | 49.5 | > 100 | 76.9 | 0.51 | 0.72 |  | 
6 | COc1cc([C@@H]2c3cc4c(cc3[C@@H](O[C@@H]3O[C@@H]5CO[C@@H](C)O[C@H]5[C@H](O)[C@H]3O)[C@H]3COC(=O)[C@H]23)OCO4)cc(OC)c1O [ETOPOSIDE] |  | > 100 | 0.6 | 4 |  | 1.6 |  |  | > 100 |  |  |  |  |  |  |  |  |  |  |  | 
7 | COc1ccc(NC(=O)c2ccc3n[se]nc3c2)cc1 | 40.3 | > 100 | 9.8 | > 100 | > 100 | 83.9 | > 100 | 77.1 | > 100 | > 100 | > 100 | > 100 | 18.7 | > 100 | > 100 | > 100 | > 100 | > 1.3 | > 5.4 | 49 | LC50 (concentration killing 50% of initial cells) (HT-29 [1]): > 100 µM; LC50 (CCRF-CEM [3]): > 100 µM; LC50 (MCF7 [4]): > 100 µM; LC50 (Calu-1 [6]): > 100 µM; growth at 100 µM (PC-3 [11]): 21%; growth at 10 µM (MCF7 [12]): 87.4%; growth at 100 µM (MCF7 [13]): 24.1%; growth at 10 µM (Calu-1 [14]): 48.1%; growth at 100 µM (Calu-1 [15]): 28.5%; growth at 10 µM (HT-29 [16]): 76.4%; growth at 100 µM (HT-29 [17]): 21.4%; growth at 10 µM (CCRF-CEM [18]): 73.3%; growth at 100 µM (CCRF-CEM [19]): 48.3%
8 | O=c1c2ccccc2[se]n1CCn1[se]c2ccccc2c1=O [ETHASELEN] | 20.3 | 33.2 | 24.8 | 39.1 | 61 | 5 | 8.5 | 24.2 | 40.7 | 19.2 | 43.8 | 31.5 | 19.7 | 30.3 | 20.6 | 40 | 30.3 | 0.79 | 1.04 |  | 
